High-throughput results as filed in PubChem.
Sampled rows, rich in hits. Any-hit rate of the full collection: about 2.1%.
Ba/F3 V617F tox: reduce viability of Ba/F3 cells dependent on JAK2V617F; Ba/F3 EpoR-JAK2V617F viability, ATP luminescence; inhibition, % at 5.6 µM; actives 1.1% (n = 220,000); AID 1446;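 active = inhibition above the campaign mean plus 3 SD over all tested compounds, cut at about 24% in these data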;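 note: cytokine-independent growth of Ba/F3 cells driven by EpoR plus mutant JAK2; 0% = DMSO-treated cells and 100% = JAK inhibitor I control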
b-catenin transl: beta-catenin nuclear translocation modulation; AID 1665; HeLa beta-catenin nuclear translocation, immunofluorescence imaging; nuclear translocation activity, % at 5 µM; actives 0.3% (n = 190,000);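 active = nuclear translocation activity above 50% at 5 µM, with a well cell count of 50 or more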;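 note: per-cell ratio of nuclear to cytoplasmic median beta-catenin stain intensity; plate controls were DMSO negative control for no effect and GSK-3 inhibitor IX positive control for full effect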
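System: HeLa cells, endogenous beta-catenin; compound dosing: 5 µM primary single dose, 0.1% DMSO, 0.02–20 µM confirmation series; incubation: 24 h compound exposure at 37°C, 5% CO2; signal: beta-catenin immunofluorescence imaging with DAPI; evaluation: % activation, nuclear-to-cytoplasmic median beta-catenin signal ratio per cell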
KLF5 inhibitor: kruppel-like factor 5 inhibition; DLD-1 KLF5 promoter-luciferase reporter, luminescence; AID 1700; inhibition, % at 5 µM; actives 0.23% (n = 290,000);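 active = inhibition above a per-plate limit of that plate's mean compound inhibition plus 3 SD, cut at about 60% in these data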;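 note: 0% = DMSO wells and 100% = LY294002 at 200 µM; higher means less KLF5 promoter-driven luciferase light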
IEC-6 tox: kills IEC-6 intestinal cells in KLF5 counter-screen. IEC-6 cytotoxicity, luminescence viability. inhibition, % at 5 µM. actives 0.78% (n = 290,000). AID 1825;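 note: 0% = plate median of test compound wells and 100% = cytotoxic reference compound wells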
MT stabilize HCS: microtubule stabilizers in HeLa cells; HeLa tubulin immunostaining HCS, 24 h; share of cells brighter than vehicle mean+2SD; % tubulin-high responders, % at 10 µM; actives 0.83% (n = 200,000); AID 2205;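 active = plate Z-score above 3 for both tubulin-high and condensed-nucleus cell shares, with cell loss under 80%, at 10 µM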;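 note: anti alpha tubulin signal scored within the nucleus-defined area of each cell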
BaF3 tox: counter-screen for JAK2V617F inhibitors: parental Ba/F3 viability inhibitors. CellTiter-Glo ATP luminescence. AID 1486. actives 1.1% (n = 220,000). inhibition, % at 5.6 µM;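 active = inhibition above a per-campaign cutoff, the mean inhibition of all tested compounds plus 3 SD, cut at about 27% in these data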;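 note: 0% = DMSO wells and 100% = JAK Inhibitor I control wells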
IEC-6 tox confirm: confirmation of cytotoxic compounds in rat IEC-6 intestinal epithelial cells; shares compounds with IEC-6 tox; actives 63% (n = 1,900); AID 1907; inhibition, % at 5 µM; IEC-6 rat intestinal epithelial viability, luminescence;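 note: 0% = vehicle and 100% = reference cytotoxic drug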
* = called active by the depositor; nt = no result given. Cut-off read from the data, not from the text of the source, unless noted: active = inhibition above about 22%; inactive = the rest.

SMILES	Ba/F3 V617F tox	b-catenin transl	KLF5 inhibitor	IEC-6 tox	MT stabilize HCS	BaF3 tox	IEC-6 tox confirm
Cc1ccc(OCCSc2ncnc3nc[nH]c23)cc1	1	5	-107	0	1	7	nt
CC(=O)c1cccc(N2C(=NC(=O)C3CCCCC3)SC3CS(=O)(=O)CC32)c1 (configuration not stated)	nt	nt	1	7	nt	nt	nt
O=c1[nH]c2ccccc2nc1NCc1ccccc1	nt	nt	-25	9	nt	nt	nt
Cc1ccc2c(CN(C)Cc3cccc(F)c3)cc(=O)oc2c1C	nt	nt	-28	41*	nt	nt	24*
O=C(Nn1cc(C(=O)Nc2ccccc2F)c2ccccc2c1=O)c1cnccn1	6	-1	27	52*	5	2	12
Cc1ccc(NC(=O)c2ccc(Cl)cc2[N+](=O)[O-])nc1	74*	1	50	38*	36*	64*	49*
CCOC(=O)c1[nH]c(C)c(C(=O)OC)c1C	-2	0	-52	-8	nt	-1	nt
C(=C\c1ccccc1)/CSc1nnc(-c2ccncc2)n1Cc1ccco1	3	-6	-6	7	4	4	nt
O=C(NCC(c1cccs1)N1CCOCC1)c1cc([N+](=O)[O-])ccc1Cl (configuration not stated)	2	-2	-11	3	3	10	nt
N#C/C(=C\c1ccccn1)c1ccccn1	nt	nt	-46	28*	nt	nt	17
Cc1ccc(NS(=O)(=O)c2ccc(-c3cnc(C4CC4)o3)cc2)c(C)c1	nt	nt	59	78*	nt	nt	55*
NC(=S)NNc1c(F)c(F)c(F)c(F)c1F	30*	1	23	49*	4	35*	-9
Cc1ccc(NC(=O)CC(NCC2CCCO2)C(=O)O)cc1C (configuration not stated)	4	8	-18	1	2	7	nt
Cc1cccc(C(=O)NC(=S)Nc2ccc(Cc3ccncc3)cc2)c1	1	-4	-19	-1	3	2	nt
COc1cc(OC)c(OC)cc1CNC(=O)c1ccc(COc2ccccc2)cc1	nt	nt	-14	-3	nt	nt	nt
COc1cc(/C=N/NC(=S)NC2CC3C=CC2C3)cc(OC)c1OC (configuration not stated)	4	-4	-21	28*	nt	-6	2
COc1ccc(CCN2C(=O)c3ccccc3NC2c2cc(Cl)c(O)c(OC)c2)cc1 (configuration not stated)	nt	nt	39	54*	nt	nt	-5
O=C(NN(c1ccccc1)c1ccccc1)c1ccc([N+](=O)[O-])o1	4	4	-7	27*	12	5	15
C=CCNC(=O)NC(=O)COC(=O)/C(C#N)=C/c1ccc(OC)cc1	-3	-2	0	6	3	-1	nt
Cc1cc(OC(=O)c2ccc(C(C)(C)C)cc2)c([N+](=O)[O-])c(=O)[nH]1	nt	nt	-18	-17	nt	nt	nt
Cc1ccc(-c2nnn3c2nc(NCCc2ccc(S(N)(=O)=O)cc2)c2ccccc23)cc1	3	-6	8	55*	3	7	4
Cc1cccc2sc(NC(=O)c3ccc(OCC4CCCO4)cc3)nc12 (configuration not stated)	1	1	-29	-2	5	8	nt
COc1ccc(C(=O)NCC(=O)N/N=C(\C)Cc2ccccc2)cc1	nt	nt	-13	-2	nt	nt	nt
Cc1cc(NC(=O)CSc2nnc(-c3ccccc3)o2)no1	4	-5	-50	29*	3	4	4
C=CCn1c(C)cc(C(=O)CSc2nnc(NC(C)C)s2)c1C	-3	-3	-18	-3	2	3	nt
SMILES	Ba/F3 V617F tox	b-catenin transl	KLF5 inhibitor	IEC-6 tox	MT stabilize HCS	BaF3 tox	IEC-6 tox confirm
CC(C)OC(=O)C(C)Nc1ccc(F)c(Cl)c1 (configuration not stated)	2	1	-13	0	nt	-4	nt
CCOC(=O)c1ccccc1Nc1cn(C(C)=O)c2ccccc12	1	nt	3	1	3	6	nt
CCC1CCCCN1S(=O)(=O)c1ccc(NC(=O)c2ccncc2)cc1 (configuration not stated)	nt	nt	-25	7	nt	nt	nt
Cc1ccc(CC(C(=O)O)C(C)C(=O)Nc2ccc(F)cc2)cc1 (configuration not stated)	nt	nt	-21	0	nt	nt	nt
O=C(c1ccc(Sc2ccc(F)cc2)c([N+](=O)[O-])c1)N1CCOCC1	0	-1	-7	-3	2	6	nt
CC(C)n1c(=O)n(CC(=O)NCC2CCCO2)c(=O)c2c3c(sc21)COC(C)(C)C3 (configuration not stated)	nt	nt	-18	4	nt	nt	nt
CCCN1CCC(NC(=O)CC2C(=O)NCCN2Cc2cccc(OC)c2)CC1 (configuration not stated)	nt	nt	10	4	nt	nt	nt
Cc1cc(C)c(Cn2cnc(-c3ccc([N+](=O)[O-])cc3)c2)c(C)c1	6	0	15	5	3	2	nt
Cn1c2ccccc2c2cc(C(=O)NNC(=O)CCl)sc21	22	4	12	27*	6	1	17
O=C(/C=C/c1c[nH]c2ccccc12)c1ccccc1	3	1	-51	0	3	5	nt
C(=C\c1nnc2c3ccccc3ncn12)/c1ccccc1	82*	nt	1	60*	15	69*	20
CCOC(=O)c1[nH]c(C)c(C(=O)c2ccc(C)cc2)c1C	78*	nt	16	82*	44*	77*	62*
CCOC(=O)c1[nH]c(C)c(C(=O)Nc2cc(OC)ccc2OC)c1C	75*	56*	60	86*	27*	75*	61*
